Experimental data: ChEMBL document CHEMBL4350961, “Discovery of Pyrrolo[3,2- d]pyrimidin-4-one Derivatives as a New Class of Potent and Cell-Active Inhibitors of P300/CBP-Associated Factor Bromodomain” (J Med Chem, 2019)
Calls of active or inactive are those of the source. The calls are words filed in the database; no cut-off is given here.

What was measured:
[1] = system: Angiopoietin-1 receptor (Homo sapiens), Q02763 [Q939H,Q940H]; assay: Inhibition of human Tie2 Q939H/Q940H mutant (771 to end residues) using poly(Glu, Tyr) 4:1 as substrate measured after 40 mins in presence of [gamma33P]ATP by scintillation counting method
[2] = Cmax in Sprague-Dawley rat at 10 mg/kg, po administered via gavage by LC-MS/MS analysis; assay type: ADME, organism-based; design: dose 10 mg/kg, route oral; conditions: in vivo
How it was run: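 Serial jugular-vein blood taken at set times, spun to plasma at 4 ℃, stored at -80 °C. Plasma extracted with acetonitrile containing internal standard, quantified by LC-MS/MS; noncompartmental fit.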

[3] = molecular target: Mitogen-activated protein kinase kinase kinase 5 (Homo sapiens) (UniProt Q99683); assay: Inhibition of recombinant human ASK1 (649 to 946 residues) at 10 uM using myelin basic protein as substrate measured after 40 mins in presence of [gamma33P]ATP by scintillation counting method
[4] = molecular target: Aurora kinase B (Homo sapiens) (UniProt Q96GD4); assay: Inhibition of recombinant full-length human AURKB at 10 uM using AKRRRLSSLRA as substrate measured after 40 mins in presence of [gamma33P]ATP by scintillation counting method
[5] = molecular target: Tyrosine-protein kinase BTK (Homo sapiens) (UniProt Q06187); assay: Inhibition of full-length recombinant human BTK at 10 uM using KVEKIGEGTYGVVYK as substrate measured after 40 mins in presence of [gamma33P]ATP by scintillation counting method
How it was run: (§1)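 Kinase panel of 422 kinases screened by Eurofins KinaseProfiler at a single test-compound concentration of 10 µM.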

[6] = system: Serine/threonine-protein kinase B-raf (Homo sapiens), P15056 [V600E]; assay: Inhibition of recombinant human BRAF V599E mutant (416 to end residues) at 10 uM using myelin basic protein as substrate measured after 40 mins in presence of [gamma33P]ATP by scintillation counting method
[7] = molecular target: CDK17/Cyclin-Y (Homo sapiens) (UniProt Q00537+Q8ND76); assay: Inhibition of human CDK17/cyclinY at 10 uM using PKSPKARKKL as substrate measured after 120 mins in presence of [gamma33P]ATP by scintillation counting method; assay type: protein-complex assay; how it was run: as §1
[8] = system: Mast/stem cell growth factor receptor Kit (Homo sapiens), P10721 [V654A]; assay: Inhibition of recombinant human c-Kit V654A mutant (544 to end residues) at 10 uM using GGMEDIYFEFMGGKKK as substrate measured after 40 mins in presence of [gamma33P]ATP by scintillation counting method
[9] = molecular target: Mitogen-activated protein kinase kinase kinase kinase 2 (Homo sapiens) (UniProt Q12851); assay: Inhibition of recombinant human GCK at 10 uM using myelin basic protein as substrate measured after 40 mins in presence of [gamma33P]ATP by scintillation counting method
[10] = molecular target: G protein-coupled receptor kinase 6 (Homo sapiens) (UniProt P43250); assay: Inhibition of recombinant full-length human GRK6 at 10 uM using casein as substrate measured after 40 mins in presence of [gamma33P]ATP by scintillation counting method
[11] = molecular target: Serine/threonine-protein kinase haspin (Homo sapiens) (UniProt Q8TF76); assay: Inhibition of recombinant human haspin (471 to end residues) at 10 uM using RARTLSFAEPG as substrate measured after 40 mins in presence of [gamma33P]ATP by scintillation counting method
[12] = molecular target: Homeodomain-interacting protein kinase 4 (Homo sapiens) (UniProt Q8NE63); assay: Inhibition of recombinant full-length human HIPK4 at 10 uM using RRRFRPASPLRGPPK as substrate measured after 40 mins in presence of [gamma33P]ATP by scintillation counting method
[13] = molecular target: Mitogen-activated protein kinase 1 (Homo sapiens) (UniProt P28482); assay: Inhibition of human MAPK2 at 10 uM; how it was run: as §1
[14] = molecular target: Dual specificity mitogen-activated protein kinase kinase 2 (Homo sapiens) (UniProt P36507); assay: Inhibition of recombinant full-length human MEK2 at 10 uM using MBP as substrate measured after 40 mins in presence of [gamma33P]ATP by scintillation counting method
[15] = molecular target: Dual specificity mitogen-activated protein kinase kinase 4 (Homo sapiens) (UniProt P45985); assay: Inhibition of recombinant human MKK4 (34 to end residues) at 10 uM using unactive JNK1a1 as substrate measured after 40 mins in presence of [gamma33P]ATP by scintillation counting method
[16] = molecular target: Serine/threonine-protein kinase 26 (Homo sapiens) (UniProt Q9P289); assay: Inhibition of recombinant human MST4 (4 to 304 residues) at 10 uM using RLGRDKYKTLRQIRQ as substrate measured after 40 mins in presence of [gamma33P]ATP by scintillation counting method
[17] = molecular target: Serine/threonine-protein kinase Nek7 (Homo sapiens) (UniProt Q8TDX7); assay: Inhibition of recombinant human NEK7 (2 to end residues) at 10 uM using FLAKSFGSPNRAYKK as substrate measured after 40 mins in presence of [gamma33P]ATP by scintillation counting method
[18] = molecular target: Protein kinase C alpha type (Homo sapiens) (UniProt P17252); assay: Inhibition of recombinant full-length human PKCalpha at 10 uM using histone H1 as substrate measured after 40 mins in presence of [gamma33P]ATP by scintillation counting method
[19] = molecular target: Protein kinase C theta type (Homo sapiens) (UniProt Q04759); assay: Inhibition of recombinant full-length human PKCtheta at 10 uM using histone H1as substrate measured after 40 mins in presence of [gamma33P]ATP by scintillation counting method
[20] = molecular target: Serine/threonine-protein kinase PLK1 (Homo sapiens) (UniProt P53350); assay: Inhibition of recombinant full-length human Plk1 at 10 uM using casein as substrate measured after 40 mins in presence of [gamma33P]ATP by scintillation counting method
[21] = molecular target: Receptor-interacting serine/threonine-protein kinase 1 (Homo sapiens) (UniProt Q13546); assay: Inhibition of human RIPK1 (8 to 322 residues) using myelin basic protein as substrate measured after 120 mins in presence of [gamma33P]ATP by scintillation counting method; how it was run: as §1
[22] = species: Homo sapiens; assay: Inhibition of human Ros V2262A mutant (1883 to end residues) using KKKSPGEYVNIEFG as substrate measured after 40 mins in presence of [gamma33P]ATP by scintillation counting method; how it was run: as §1
[23] = molecular target: Serine/threonine-protein kinase SBK1 (Homo sapiens) (UniProt Q52WX2); assay: Inhibition of recombinant full-length human SBK1 at 10 uM using KKLRRTLSVA as substrate measured after 120 mins in presence of [gamma33P]ATP by scintillation counting method
[24] = molecular target: Tyrosine-protein kinase SYK (Homo sapiens) (UniProt P43405); assay: Inhibition of recombinant full-length human Syk at 10 uM using poly(Glu, Tyr) 4:1 as substrate measured after 120 mins in presence of [gamma33P]ATP by scintillation counting method
[25] = molecular target: Tyrosine-protein kinase TXK (Homo sapiens) (UniProt P42681); assay: Inhibition of human Txk (256 to end residues) using GEEPLYWSFPAKKK as substrate measured after 40 mins in presence of [gamma33P]ATP by scintillation counting method

CDK17/Cyclin-Y (Homo sapiens), sequence (Q00537 whole entry): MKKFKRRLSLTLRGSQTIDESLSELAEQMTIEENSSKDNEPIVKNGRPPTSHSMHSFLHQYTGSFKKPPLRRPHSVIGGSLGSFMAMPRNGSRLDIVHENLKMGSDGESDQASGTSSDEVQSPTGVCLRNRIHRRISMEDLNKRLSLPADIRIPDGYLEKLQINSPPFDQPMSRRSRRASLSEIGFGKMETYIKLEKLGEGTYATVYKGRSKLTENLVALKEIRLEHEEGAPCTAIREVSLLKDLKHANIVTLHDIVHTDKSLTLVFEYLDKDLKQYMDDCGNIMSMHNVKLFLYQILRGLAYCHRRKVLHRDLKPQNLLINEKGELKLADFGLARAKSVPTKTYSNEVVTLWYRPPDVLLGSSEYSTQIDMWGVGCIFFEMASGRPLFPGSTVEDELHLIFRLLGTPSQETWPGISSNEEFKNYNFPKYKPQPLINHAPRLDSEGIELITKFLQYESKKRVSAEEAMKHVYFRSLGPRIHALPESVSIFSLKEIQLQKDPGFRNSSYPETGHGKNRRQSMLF
CDK17/Cyclin-Y (Homo sapiens), sequence (Q8ND76 2-341 partner limits assumed): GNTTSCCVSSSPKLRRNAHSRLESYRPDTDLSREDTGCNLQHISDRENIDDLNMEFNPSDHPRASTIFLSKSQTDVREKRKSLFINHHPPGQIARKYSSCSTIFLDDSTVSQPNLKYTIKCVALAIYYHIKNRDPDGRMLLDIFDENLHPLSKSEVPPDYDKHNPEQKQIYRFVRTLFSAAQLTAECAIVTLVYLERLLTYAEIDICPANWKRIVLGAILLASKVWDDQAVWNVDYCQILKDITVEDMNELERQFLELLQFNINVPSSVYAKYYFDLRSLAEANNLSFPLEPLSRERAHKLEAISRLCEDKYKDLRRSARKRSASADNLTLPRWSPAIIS
Mitogen-activated protein kinase kinase kinase kinase 2 (Homo sapiens), sequence (Q12851 whole entry): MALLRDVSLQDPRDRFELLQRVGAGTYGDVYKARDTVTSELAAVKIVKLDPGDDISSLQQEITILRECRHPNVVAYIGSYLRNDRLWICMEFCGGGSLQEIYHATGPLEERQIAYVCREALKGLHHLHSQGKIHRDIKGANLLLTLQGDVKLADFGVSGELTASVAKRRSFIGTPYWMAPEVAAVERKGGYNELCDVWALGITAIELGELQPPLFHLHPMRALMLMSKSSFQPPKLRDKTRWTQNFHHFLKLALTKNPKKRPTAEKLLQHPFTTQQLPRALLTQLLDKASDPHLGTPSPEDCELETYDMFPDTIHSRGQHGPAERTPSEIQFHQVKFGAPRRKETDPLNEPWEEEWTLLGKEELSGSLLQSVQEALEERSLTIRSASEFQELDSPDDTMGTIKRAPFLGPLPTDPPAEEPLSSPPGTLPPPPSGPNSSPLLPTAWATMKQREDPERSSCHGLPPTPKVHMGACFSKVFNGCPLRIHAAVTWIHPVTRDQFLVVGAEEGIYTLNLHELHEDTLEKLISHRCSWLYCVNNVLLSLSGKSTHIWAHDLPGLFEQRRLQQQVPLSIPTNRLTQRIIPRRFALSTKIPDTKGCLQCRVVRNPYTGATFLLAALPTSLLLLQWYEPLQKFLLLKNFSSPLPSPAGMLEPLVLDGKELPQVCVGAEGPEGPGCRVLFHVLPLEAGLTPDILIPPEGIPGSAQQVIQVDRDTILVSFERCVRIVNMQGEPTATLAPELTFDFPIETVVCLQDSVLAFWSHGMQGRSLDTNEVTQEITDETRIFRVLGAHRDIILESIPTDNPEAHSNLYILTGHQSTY
Angiopoietin-1 receptor (Homo sapiens), Q02763 [Q939H,Q940H], sequence (Q02763 whole entry Q939H/Q940H): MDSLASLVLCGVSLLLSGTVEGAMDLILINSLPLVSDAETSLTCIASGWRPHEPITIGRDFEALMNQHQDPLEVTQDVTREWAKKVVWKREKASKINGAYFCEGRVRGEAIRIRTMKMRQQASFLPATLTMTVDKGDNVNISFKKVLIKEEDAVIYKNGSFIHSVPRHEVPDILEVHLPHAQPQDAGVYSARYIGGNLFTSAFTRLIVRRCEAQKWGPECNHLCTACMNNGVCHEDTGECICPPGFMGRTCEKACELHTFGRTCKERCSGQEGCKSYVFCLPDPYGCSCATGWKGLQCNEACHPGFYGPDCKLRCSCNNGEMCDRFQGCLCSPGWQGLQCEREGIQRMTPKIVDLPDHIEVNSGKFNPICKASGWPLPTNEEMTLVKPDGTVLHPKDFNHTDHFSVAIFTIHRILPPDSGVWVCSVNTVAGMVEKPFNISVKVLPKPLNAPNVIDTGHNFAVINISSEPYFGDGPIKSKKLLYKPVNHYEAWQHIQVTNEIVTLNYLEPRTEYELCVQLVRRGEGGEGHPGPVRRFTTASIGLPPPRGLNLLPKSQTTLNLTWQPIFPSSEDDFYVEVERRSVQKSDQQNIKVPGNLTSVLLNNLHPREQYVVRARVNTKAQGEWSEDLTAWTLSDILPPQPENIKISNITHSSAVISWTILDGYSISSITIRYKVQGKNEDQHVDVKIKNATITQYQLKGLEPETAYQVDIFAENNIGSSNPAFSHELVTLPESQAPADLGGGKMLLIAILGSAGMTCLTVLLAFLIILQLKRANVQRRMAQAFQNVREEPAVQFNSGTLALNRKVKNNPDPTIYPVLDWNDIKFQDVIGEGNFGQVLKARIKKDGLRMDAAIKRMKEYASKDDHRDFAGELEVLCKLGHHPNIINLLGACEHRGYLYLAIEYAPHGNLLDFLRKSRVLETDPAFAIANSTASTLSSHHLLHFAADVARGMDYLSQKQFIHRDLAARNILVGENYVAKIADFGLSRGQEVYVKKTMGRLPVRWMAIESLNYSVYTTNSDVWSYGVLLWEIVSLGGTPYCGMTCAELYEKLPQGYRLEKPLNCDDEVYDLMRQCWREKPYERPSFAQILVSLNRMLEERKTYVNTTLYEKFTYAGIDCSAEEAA
Mitogen-activated protein kinase kinase kinase 5 (Homo sapiens), sequence (Q99683 whole entry, the tested form may be a part): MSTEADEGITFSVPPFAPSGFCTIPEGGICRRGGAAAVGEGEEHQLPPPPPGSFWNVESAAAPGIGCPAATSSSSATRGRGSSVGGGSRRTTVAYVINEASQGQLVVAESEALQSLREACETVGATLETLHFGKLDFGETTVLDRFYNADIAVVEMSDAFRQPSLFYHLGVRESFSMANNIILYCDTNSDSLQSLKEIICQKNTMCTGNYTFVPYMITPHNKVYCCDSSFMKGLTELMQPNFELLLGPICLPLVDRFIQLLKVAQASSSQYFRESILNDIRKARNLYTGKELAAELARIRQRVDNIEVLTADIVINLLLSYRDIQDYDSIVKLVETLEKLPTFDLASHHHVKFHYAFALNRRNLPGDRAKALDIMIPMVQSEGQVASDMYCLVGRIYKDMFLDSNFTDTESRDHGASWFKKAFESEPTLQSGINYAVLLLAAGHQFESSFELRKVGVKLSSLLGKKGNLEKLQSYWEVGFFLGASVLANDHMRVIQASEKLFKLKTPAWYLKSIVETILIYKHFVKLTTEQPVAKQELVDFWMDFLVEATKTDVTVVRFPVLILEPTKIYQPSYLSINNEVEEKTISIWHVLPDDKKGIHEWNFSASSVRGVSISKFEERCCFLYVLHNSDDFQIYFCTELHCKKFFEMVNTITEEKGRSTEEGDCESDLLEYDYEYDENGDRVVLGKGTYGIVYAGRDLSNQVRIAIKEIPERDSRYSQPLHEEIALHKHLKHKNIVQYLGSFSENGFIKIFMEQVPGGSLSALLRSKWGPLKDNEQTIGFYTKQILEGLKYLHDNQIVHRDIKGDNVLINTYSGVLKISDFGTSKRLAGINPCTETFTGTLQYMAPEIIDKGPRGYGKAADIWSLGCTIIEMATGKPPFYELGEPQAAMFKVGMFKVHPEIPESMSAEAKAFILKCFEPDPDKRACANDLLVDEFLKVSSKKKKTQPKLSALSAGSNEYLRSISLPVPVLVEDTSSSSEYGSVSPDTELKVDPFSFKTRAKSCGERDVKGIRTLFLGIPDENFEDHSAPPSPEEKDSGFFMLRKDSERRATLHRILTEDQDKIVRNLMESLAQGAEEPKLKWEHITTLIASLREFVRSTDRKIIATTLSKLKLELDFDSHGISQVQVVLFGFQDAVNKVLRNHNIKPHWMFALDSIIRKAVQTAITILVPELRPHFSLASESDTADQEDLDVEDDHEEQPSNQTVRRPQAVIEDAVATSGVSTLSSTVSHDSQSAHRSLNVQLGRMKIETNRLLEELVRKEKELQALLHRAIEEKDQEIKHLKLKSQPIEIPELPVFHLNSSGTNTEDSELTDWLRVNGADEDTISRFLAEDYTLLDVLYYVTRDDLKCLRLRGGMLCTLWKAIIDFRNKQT
Tyrosine-protein kinase BTK (Homo sapiens), sequence (Q06187 whole entry): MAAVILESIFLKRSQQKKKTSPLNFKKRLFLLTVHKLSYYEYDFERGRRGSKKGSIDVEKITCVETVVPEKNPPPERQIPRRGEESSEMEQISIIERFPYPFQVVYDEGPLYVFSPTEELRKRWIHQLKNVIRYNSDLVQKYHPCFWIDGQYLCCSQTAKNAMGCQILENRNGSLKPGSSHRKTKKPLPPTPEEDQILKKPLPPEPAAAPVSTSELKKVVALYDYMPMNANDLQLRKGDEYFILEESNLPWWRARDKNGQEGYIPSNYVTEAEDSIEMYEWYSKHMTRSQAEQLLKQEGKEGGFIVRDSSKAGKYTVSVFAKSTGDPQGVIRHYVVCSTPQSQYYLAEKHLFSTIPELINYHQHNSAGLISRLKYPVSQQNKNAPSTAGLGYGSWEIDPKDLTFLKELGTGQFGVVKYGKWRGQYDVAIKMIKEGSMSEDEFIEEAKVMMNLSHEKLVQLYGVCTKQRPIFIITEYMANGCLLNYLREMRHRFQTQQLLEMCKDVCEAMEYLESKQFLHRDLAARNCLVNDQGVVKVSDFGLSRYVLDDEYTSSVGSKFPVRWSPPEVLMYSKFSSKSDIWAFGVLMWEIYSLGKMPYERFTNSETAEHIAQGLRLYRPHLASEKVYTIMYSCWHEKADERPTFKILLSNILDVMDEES

CN1C[C@H](Nc2nc3cc[nH]c3c(=O)n2C)C[C@H](c2ccc3c(c2)OCCO3)C1
inhibition [1]: inactive
Cmax [2]: 1420 ng/mL
inhibition [3]: inactive
inhibition [4]: inactive
inhibition [5]: inactive
inhibition [6]: inactive
inhibition [7]: inactive
inhibition [8]: inactive
inhibition [9]: inactive
inhibition [10]: inactive
inhibition [11]: inactive
inhibition [12]: inactive
inhibition [13]: inactive
inhibition [14]: inactive
inhibition [15]: inactive
inhibition [16]: inactive
inhibition [17]: inactive
inhibition [18]: inactive
inhibition [19]: inactive
inhibition [20]: inactive
inhibition [21]: inactive
inhibition [22]: inactive
inhibition [23]: inactive
inhibition [24]: inactive
inhibition [25]: inactive
